Most compounds without a hit are left out; they make up all but 2.2% or so of the library.
UBC9 SUMO inh: inhibitors of in vitro SUMOylation cascade, primary screen, biochemical, HTRF, uHTS; SUMO-conjugating enzyme UBC9 (Homo sapiens), P63279; HTRF SUMOylation assay, SAE1/SAE2 + UBC9; inhibition, % at 35 µM; 290,000 compounds, 0.36% hits; in the data active = inhibition above about 50%, passing the limit was not always enough
Apaf-1 inh: inhibitors of human Apaf-1 apoptosome, primary screen, biochemical, DEVD-Rh110 fluorescence, uHTS | Apoptotic protease-activating factor 1 (Homo sapiens), O14727 | reconstituted apoptosome caspase-3 activity | inhibition, % at 20 µM | 330,000 compounds, 0.71% hits | AID 489030, 2010; active = inhibition of at least 40% at 20 µM
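Material: reconstituted apoptosome with Apaf-1, cytochrome c, caspase-9, procaspase-3, dATP / Buffer or medium: pH 7.5 Hepes buffer with CHAPS, BSA, DTT / Also added: cytochrome c with DEVD-Rh110 / Schedule: compound with Apaf-1, dATP, procaspase-3 30 min, then 50 min reaction, room temperature / Technique: rhodamine 110 fluorescence at Ex 480/Em 540 nm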
Rin1 Abl inh: inhibitors of Rin1-Abl protein binding, primary screen, biochemical, TR-FRET | Tyrosine-protein kinase ABL1 (Homo sapiens) + Ras and Rab interactor 1 (Homo sapiens), … | inhibition, % at 7.35 µM | 360,000 compounds, 0.4% hits; in the data active = inhibition above about 5%, passing the limit was not always enough
GSTO1 inh: inhibitors of recombinant GSTO1, primary screen, counter-screen for RBBP9 inhibitor project, biochemical, fluorescence polarization; Glutathione S-transferase omega-1 (Homo sapiens), P78417; activity-based probe fluorescence polarization; inhibition, % at 5.96 µM; 300,000 compounds, 1.1% hits; AID 1974, 2009;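 active = inhibition above the campaign mean inhibition plus 3 SD, cut at about 35% in these data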
UBC13 inh: UBC13 polyubiquitin chain formation inhibitors, primary screen, biochemical, TR-FRET, uHTS | Ubiquitin-conjugating enzyme E2 N (Homo sapiens), P61088 | inhibition, % at 20 µM | 330,000 compounds, 0.47% hits; in the data active = inhibition above about 45%, passing the limit was not always enough
Target sequence (P61088 whole entry, looked up): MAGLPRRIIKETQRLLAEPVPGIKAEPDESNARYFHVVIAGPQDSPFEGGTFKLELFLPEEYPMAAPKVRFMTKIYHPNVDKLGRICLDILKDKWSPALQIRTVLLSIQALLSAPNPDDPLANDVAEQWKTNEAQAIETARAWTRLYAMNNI
PAD4 FP inh: human PAD4 inhibitors, primary screen, biochemical, fluorescence polarization, 1536-well format; Protein-arginine deiminase type-4 (Homo sapiens), Q9UM07; recombinant PAD4, RCA probe fluorescence polarization; inhibition, % at 6.36 µM; 330,000 compounds, 0.41% hits; AID 485272, 2010;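 active = percent inhibition above a cutoff equal to the mean of all tested compounds plus 3 SD, cut at about 15% in these data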
Target sequence (Q9UM07 whole entry, looked up): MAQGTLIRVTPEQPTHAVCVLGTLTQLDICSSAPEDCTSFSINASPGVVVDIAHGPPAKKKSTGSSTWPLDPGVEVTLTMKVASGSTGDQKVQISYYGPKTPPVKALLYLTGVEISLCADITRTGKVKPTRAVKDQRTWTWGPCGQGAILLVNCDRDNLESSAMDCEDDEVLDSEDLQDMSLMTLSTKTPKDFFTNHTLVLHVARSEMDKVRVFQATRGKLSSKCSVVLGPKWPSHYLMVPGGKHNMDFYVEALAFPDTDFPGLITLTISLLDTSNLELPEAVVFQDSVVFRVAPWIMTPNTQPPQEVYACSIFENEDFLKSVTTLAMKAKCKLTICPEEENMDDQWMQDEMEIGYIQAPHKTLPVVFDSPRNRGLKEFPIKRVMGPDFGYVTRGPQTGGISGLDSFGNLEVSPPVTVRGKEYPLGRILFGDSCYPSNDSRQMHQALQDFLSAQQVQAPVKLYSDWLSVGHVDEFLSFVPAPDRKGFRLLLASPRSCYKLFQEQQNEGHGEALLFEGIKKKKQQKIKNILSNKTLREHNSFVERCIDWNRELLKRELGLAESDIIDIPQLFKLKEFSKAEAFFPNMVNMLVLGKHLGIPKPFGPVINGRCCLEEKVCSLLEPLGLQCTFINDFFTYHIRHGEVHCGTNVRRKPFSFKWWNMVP
GSTO1 inh conf: GSTO1 inhibitor hit confirmation, counter-screen for RBBP9 inhibitor project, biochemical, fluorescence polarization, triplicate; shares compounds with GSTO1 inh; recombinant GSTO1, probe fluorescence polarization; inhibition, % at 5.96 µM; 2,400 compounds, 54% hits; AID 2176, 2009;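 active = inhibition above the primary screen's cutoff, its mean inhibition plus 3 SD, cut at about 35% in these data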;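 also: loss of polarization as inhibitors block binding of rhodamine sulfonate ester activity probe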
PAD4 FP conf: human PAD4 inhibitors, confirmation, biochemical, fluorescence polarization; 1,200 compounds, 28% hits; AID 488796, 2010; inhibition, % at 6.36 µM; shares compounds with PAD4 FP inh; recombinant PAD4, RCA probe fluorescence polarization;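 active = mean inhibition across replicates above the hit cutoff set by the earlier primary screen, cut at about 15% in these data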;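 also: inhibitors block active-site labeling by the probe so polarization falls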
Apaf-1 inh conf: Apaf-1 inhibitors, single-dose retest, confirmation, biochemical, fluorescence, DEVD-Rh110, 20 µM | shares compounds with Apaf-1 inh | reconstituted apoptosome, caspase-3 DEVD-Rh110 fluorescence | inhibition, % at 20 µM | 1,800 compounds, 25% hits | AID 504614, 2011;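 active = mean inhibition of at least 40% at 20 µM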
Rh110 interf inh: Rh110 fluorescence interference by putative Apaf-1 inhibitors, confirmation, artefact control for Apaf-1 inhibitor project, biochemical, 20 µM; activation (fluorescence interference), % at 20 µM; 1,800 tested, under 10 active; shares compounds with Apaf-1 inh; quenched caspase reaction;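 active = signal rise of 40% or more at 20 µM, treated as a fluorescence artifact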
Fluor interf inh: fluorescence interference of Apaf-1 inhibitor hits, dose response, artefact control for Apaf-1 inhibitor project; fluorescence interference counterscreen, Apaf-1 assay format; shares compounds with Apaf-1 inh; IC50, µM; 460 tested, under 10 active
Rin1 Abl conf: Rin1-Abl binding inhibitor retest, confirmation, biochemical, TR-FRET. inhibition, % at 7.35 µM. 1,300 compounds, 49% hits. AID 602124, 2011. shares compounds with Rin1 Abl inh. purified proteins; in the data active = inhibition above about 6.5%
GFP quencher: GFP fluorescence inhibitors and quenchers, artefact control for Rin1-Abl interaction inhibitor project, biochemical; inhibitors/quenchers counterscreen; 1,300 compounds, 8.5% hits; inhibition, % at 6.75 µM; AID 602125, 2011; shares compounds with Rin1 Abl inh; in the data active = inhibition above about 6.5%;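 also: ABL1-eGFP fusion protein alone without its partner RIN1-SBP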
GFP quench dose: GFP fluorescence inhibitors and quenchers, dose response, artefact control for Rin1-Abl interaction inhibitor project, biochemical; shares compounds with Rin1 Abl inh; GFP fluorescence interference/quenching counterscreen; IC50, µM; 230 tested, under 10 active;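 also: ABL1-eGFP fusion protein alone without its RIN1 binding partner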
Each line names hits and unclear results; the compound was inactive in the other large screens (follow-up assays come after a bar, where shown). Unless noted, no rule for the calls is given here.

CSc1ccc(Cn2c(C)c(C(=O)NCCC#N)sc2=O)cc1	none (no result: UBC9 SUMO inh, Apaf-1 inh, GSTO1 inh, UBC13 inh, PAD4 FP inh)
COc1ccccc1/C=C1/C(=O)N(c2ccccc2)N=C1C	Apaf-1 inh 93, Rin1 Abl inh 13, GSTO1 inh 46, PAD4 FP inh 48 | GSTO1 inh conf inactive | PAD4 FP conf inactive | Apaf-1 inh conf inactive | Rh110 interf inh inactive | Rin1 Abl conf inactive | GFP quencher inactive
CC(=O)C1=C(C)OC2(O)c3ccccc3C(=O)C12O (centres undefined)	Apaf-1 inh 93, Rin1 Abl inh 18, GSTO1 inh 72 (no result: UBC9 SUMO inh) | GSTO1 inh conf 80 | Apaf-1 inh conf 90 | Rh110 interf inh inactive | Fluor interf inh inactive | Rin1 Abl conf 18 | GFP quencher inactive | GFP quench dose inactive
CC(CO)NS(=O)(=O)c1cccc(Cl)c1F (centres undefined)	none (no result: UBC9 SUMO inh, Apaf-1 inh, GSTO1 inh, UBC13 inh, PAD4 FP inh)
Cc1cccc(N/N=C/c2ccc(O)c(O)c2O)c1	Rin1 Abl inh 26, GSTO1 inh 56 | GSTO1 inh conf inactive | Rin1 Abl conf 23 | GFP quencher 13
CCc1ccc2nc(Nc3nc(COC)cc(=O)[nH]3)nc(C)c2c1	none
O=C(O)c1ccc(-n2[nH]c3c(c2=O)CCCC3)cc1	none
O=C(NC1(O)C(=O)c2ccccc2C1=O)c1ccccc1	UBC9 SUMO inh 84, Apaf-1 inh 94, Rin1 Abl inh 28, GSTO1 inh 77 | GSTO1 inh conf 82 | Apaf-1 inh conf 96 | Rh110 interf inh inactive | Fluor interf inh inactive | Rin1 Abl conf 29 | GFP quencher inactive | GFP quench dose inactive
CCN1CCN(CCCNC(=O)c2ccc3c(c2)N(Cc2ccccc2)CCS3)CC1	none
NNC(=O)c1cc(O)c(O)c(O)c1	Rin1 Abl inh 34, GSTO1 inh 52 | GSTO1 inh conf inactive | Rin1 Abl conf 51 | GFP quencher 7.1
CCOc1ncccc1C(=O)OCC(=O)N(CC(C)C)c1c(N)n(Cc2ccccc2)c(=O)[nH]c1=O	none (no result: UBC9 SUMO inh)
COc1cc(/C=C2\C(=O)N(c3ccc(S(N)(=O)=O)cc3)N=C2C)ccc1OC(=O)c1ccco1	Apaf-1 inh 91, Rin1 Abl inh 10, GSTO1 inh 53 (no result: UBC9 SUMO inh) | GSTO1 inh conf inactive | Rin1 Abl conf inactive | GFP quencher inactive
Cc1ccc(NC2=C(N3CCOCC3)C(=O)c3ccccc3C2=O)cc1	Apaf-1 inh 59, Rin1 Abl inh 12, GSTO1 inh 48 | GSTO1 inh conf inactive | Apaf-1 inh conf 81 | Rh110 interf inh inactive | Fluor interf inh inactive | Rin1 Abl conf inactive | GFP quencher inactive
COc1cc(/C=C2\CC/C(=C\c3cc(OC)c(O)c(OC)c3)C2=O)cc(OC)c1O	Rin1 Abl inh 30, GSTO1 inh 38 | GSTO1 inh conf inactive | Rin1 Abl conf 34 | GFP quencher 24
O=C1/C(=C\c2ccc(O)cc2)SC(=S)N1Cc1ccccc1	none
Oc1ccc(/C=N/N(c2ccccc2)c2ccccc2)c(O)c1O	Rin1 Abl inh 10, GSTO1 inh 51 | GSTO1 inh conf inactive | Rin1 Abl conf inactive | GFP quencher inactive
CN(C)c1ccc(NC(=O)CSc2n[nH]c(-c3ccncc3)n2)cc1	none (no result: UBC9 SUMO inh, Apaf-1 inh, GSTO1 inh, UBC13 inh, PAD4 FP inh)
C#CCOc1ccc(/C=C2/C(=O)N(c3cccc(C(=O)O)c3)N=C2C)cc1OC	Apaf-1 inh 43, Rin1 Abl inh 16, GSTO1 inh 70, PAD4 FP inh 39 | GSTO1 inh conf inactive | PAD4 FP conf inactive | Apaf-1 inh conf inactive | Rh110 interf inh inactive | Rin1 Abl conf inactive | GFP quencher inactive
Cc1cc(=O)n(-c2ccc(C(=O)O)cc2)[nH]1	Rin1 Abl inh 8.3, GSTO1 inh 63 | GSTO1 inh conf inactive | Rin1 Abl conf inactive | GFP quencher inactive
CC(=O)Nc1cccc(NC(=O)CSc2nnnn2C)c1	none (no result: Apaf-1 inh, Rin1 Abl inh, GSTO1 inh, UBC13 inh, PAD4 FP inh)
Oc1ccc(/C=N/N2CCCCC2)c(O)c1O	Apaf-1 inh 70, Rin1 Abl inh 25, GSTO1 inh 46 | GSTO1 inh conf inactive | Apaf-1 inh conf inactive | Rh110 interf inh inactive | Rin1 Abl conf 32 | GFP quencher inactive | GFP quench dose inactive
CN1CCN(c2ccc(-c3cc(NC=O)c4ncc(-c5ccccc5)n4c3)cc2)CC1	none (no result: UBC9 SUMO inh, Apaf-1 inh, GSTO1 inh, UBC13 inh, PAD4 FP inh)
Cc1cc2nc3ccc(N(C)C)cc3nc2cc1N	Apaf-1 inh 90, Rin1 Abl inh 15, GSTO1 inh 47, PAD4 FP inh 29 (no result: UBC9 SUMO inh) | GSTO1 inh conf 42 | PAD4 FP conf 31 | Apaf-1 inh conf 63 | Rh110 interf inh inactive | Fluor interf inh inactive | Rin1 Abl conf inactive | GFP quencher 34
CN=c1scc(C)n1/N=C/c1ccc(O)c(O)c1O	Rin1 Abl inh 36, GSTO1 inh 74 | GSTO1 inh conf inactive | Rin1 Abl conf 21 | GFP quencher 20
CN(C)Cc1cc(O)c(CN(C)C)cc1O	Apaf-1 inh 65, Rin1 Abl inh 13, GSTO1 inh 53 | GSTO1 inh conf inactive | Rin1 Abl conf inactive | GFP quencher inactive
CCN(CC(=O)NCc1ccc(Cl)cc1)C(=O)c1sccc1C	none (no result: UBC9 SUMO inh, GSTO1 inh)
NC(Cc1ccc(F)cc1)c1csc(Nc2ccc(S(N)(=O)=O)cc2)n1 (centres undefined)	none (no result: UBC9 SUMO inh, Apaf-1 inh, GSTO1 inh, UBC13 inh, PAD4 FP inh)
